Each structure is given as a SMILES string.

A short description of this series: Toxicity liver stage against HepG2, at 10uM. To be noted: human, HepG2-A16-CD81EGFP cells; read-out: INHIBITION
The series is classed as cell-based. Also noted: test concentration 10 uM, cell line HepG2-A16-CD81EGFP. The gist of the method: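 Uninfected HepG2-A16-CD81EGFP cells, 3 × 10^3 per well, 1536-well, plated on prespotted compound at 10 μM final, parasite-free screening media added to match infected plates; puromycin 10 μM positive, DMSO 0.5% negative; run in parallel with 48 h PbLuc assay at 37 °C, 5% CO2; viability by CellTiter-Glo luminescence, normalized to controls.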
`CCn1c(=NC(=O)CSCC(=O)Nc2nccs2)sc2ccccc21`: the cytotoxicity at 10 µM was -2.17%.

For `CCS(=O)(=O)N1CCc2ccc(NC(=O)Nc3ccccc3)cc21`, the cytotoxicity at 10 µM came out at 42.2%. As to `Cc1cc(C(=O)N2CCN(c3nc4c(C(C)C)cccc4s3)CC2)on1`, the cytotoxicity at 10 µM came out at 6.64%. Then `CCc1cc(=O)[nH]c(-n2nc(C3CC3)cc2NC(=O)C2CC2)n1`, with 26.5%; and `Cc1nc(-n2nc(C3CC3)cc2NC(=O)C(C)C)[nH]c(=O)c1C`, with 54.5%. Then `CC(=O)N(C)CC(=O)Nc1cnc(-n2ccnc2C)nc1`, with 3.86%.

For `O=C(NC1CC1)c1cnc(-c2noc3cc(N4CCCCC4)ccc23)s1`, the cytotoxicity at 10 µM was determined as 46%. To `COCCNC(=O)Cn1c(C)cc2nc(SC)n(CC(C)C)c(=O)c21` belongs -14.6%; to `COc1ccc(-c2nnsc2C(=O)N2CCC(C(N)=O)CC2)cc1`, -1.7%.

As for `COCCCNC1N=C(n2nc(C)cc2C)Nc2sc3c(c21)CCCC3` (stereo not given), the cytotoxicity at 10 µM stood at 10.6%. Turning to `O=C(c1ccc(COc2ccc(Cl)cc2)o1)N1N=CCC1(O)C(F)(F)F` (stereo not given), the cytotoxicity at 10 µM stood at 30%. To `O=C1CC(c2ccc(C(=O)O)cc2)c2c(sc3c2CCCC3)N1` (stereo not given) belongs -5.14%; to `Cc1cc2c(cc1Cl)C=CC1(CCN(C(=O)N3CCOCC3)CC1)O2`, 23.2%; to `CC(C)Nc1cc(-c2c[nH]nc2C2CCN(C(=O)C3CCC3)C2)ccn1` (stereo not given), 81.8%.

Turning to `CC(C)C[C@H](N)COc1cccc(F)c1Oc1ccc(Cl)cc1`, the cytotoxicity at 10 µM came out at 84.7%. Then `Cc1ccc(Nc2nccc(C3CCN(CC(N)=O)C3)n2)nc1` (stereo not given), with -16.7%.

On to `Cc1ccc(Oc2cc(F)ccc2O[C@@H]2CCC[C@@H](N)[C@H]2O)cc1`, for which the cytotoxicity at 10 µM was -3.89%. Then `COc1cc(C)c(CN2CCc3nc4ccsc4c(=O)n3CC2)cc1C`, with -15.7%; and `COc1ccc(CN2CCc3nc4ccsc4c(=O)n3CC2)c(C)c1C`, with 67.3%; and `Cc1ccc(S(=O)(=O)N2C[C@H]3C[C@H](NC(=O)c4ccccn4)[C@H]3C2)cc1`, with 64.3%. Then `Cc1cc(-c2cnc(NCc3ccc4c(c3)OCO4)nc2C(C)C)on1`, with -1.23%. To `Cc1ccc([C@]2(O)CC[C@H]3CN(Cc4ccc(Cl)cc4Cl)C[C@H]32)nc1` belongs 8.32%; to `CN(C)S(=O)(=O)N1CCC(c2cccc(Cc3ccccc3Cl)n2)CC1`, 55.9%; to `Cc1nccn1-c1cccc(N2CCC(OCC3CCCCO3)CC2)n1` (stereo not given), 11.3%. As to `COC(=O)c1ncccc1N1CCCCC1`, the cytotoxicity at 10 µM was -8.77%. To `CCN(C)S(=O)(=O)N1CCCC(c2nc(-c3ccccc3)c[nH]2)C1` (stereo not given) belongs -8.02%; to `COc1cc(NC(=O)N(C)C(C2CC2)C2CC2)ncn1`, -6.69%; to `Cc1noc(C)c1CN(C)CCc1nc(-c2cccc(Cl)c2)no1`, 16.6%.

For `COC(=O)CCN(C)C(=O)c1csc(Cc2ccccc2F)n1`, the cytotoxicity at 10 µM came to 9.38%. Then `Cc1csc(N2CCCN(c3cc(C)nc(C)c3C#N)CC2)n1`, with 22.6%; and `c1cnnc(N2CCCC2CNCCc2cccs2)c1` (stereo not given), with -0.555%. Then `CC(C(=O)Nc1sccc1C(N)=O)N(C)CCOc1ccccc1` (stereo not given), with 2.59%. Then `c1ccc(C2CCCN(c3cncc(-n4cccn4)n3)CC2)cc1` (stereo not given), with 48%; and `CCCS(=O)(=O)CC(=O)N1CCCC1c1noc(C2CC2)n1` (stereo not given), with 3.34%; and `COc1ccc(Br)c(C(=O)NCC2CC2)c1`, with 23.4%. As for `COCCN1CCN(CCS(=O)(=O)c2cccc(OC)c2)CC1`, the cytotoxicity at 10 µM was -1.33%. To `Cc1nc(COc2ccc(CNCCn3cccn3)cc2)cs1` belongs -8.96%; to `C=C(C)CN1CCC(NC(=O)NCCc2ccccc2OC)CC1`, 14.2%. Then `COCC(=O)NCc1cccc(OCCN(C)C2CCOCC2)c1`, with 8.35%; and `O=C(CN1CCCC1Cn1cncn1)NCC1(c2ccccc2)CC1` (stereo not given), with 4.74%; and `Cc1nc(C)n(CC2CCCN2CC(=O)NCCc2ccsc2)n1` (stereo not given), with 0.932%. Then `O=C(c1c[nH]c(=O)[nH]1)N1CCc2ccccc21`, with 81.9%; and `Cc1cn2c(n1)C(CNCC1=Cc3cc(Cl)ccc3OC1)CCC2` (stereo not given), with 33.3%; and `CC(C)n1nc2c(cc1=O)CN(c1ncnc3sccc13)CC2`, with 49.7%. For the molecule `COC(=O)c1sc(NCc2ccc(N3CCC(O)CC3)c(F)c2)nc1Cl`, the cytotoxicity at 10 µM was determined as 44.5%. To `Cc1ccc(-c2nc(CSCCC(=O)NC(N)=O)co2)cc1` belongs -2.69%; to `Fc1cccc2ncnc(NCC3(N4CCOCC4)CCSC3)c12` (stereo not given), 50.6%. Then `N#Cc1ccc(CN(CC(N)=O)C2CCCC2)cc1`, with 38%. Then `CCc1nc(CN2CCCC(Nc3ncnc4ccsc34)C2)no1` (stereo not given), with 52.2%; and `Cc1ncc(C(=O)NC2CCN(CCOc3ccc(Br)cc3)CC2)s1`, with 7.28%. Take `CN1CCOC(C(=O)Nc2ccc3c(c2)nc(C(C)(C)C)n3C)C1` (stereo not given): the cytotoxicity at 10 µM is -1.8%. To `CC1CCN(c2nc3c(cnn3-c3ccccc3)c(=O)[nH]2)CC1` belongs -9.5%; to `CCc1nc(CN2CCN(c3ncnc4cc(F)ccc34)CC2)no1`, 41.5%. Then `NC(=O)C1CN(C(=O)Nc2cc(Cl)cc(Cl)c2)CCO1` (stereo not given), with 55.1%; and `Cc1ccc(CN2CCC3(CC2)C(=O)NCCN3CC2CC2)o1`, with -66.8%. Consider `Cc1cn2c(=O)c(-c3ccnc(N(C)C4CCCCC4)n3)cnc2s1`, for which the cytotoxicity at 10 µM was 9.49%.

Turning to `Cc1noc(-c2ccnc(Oc3ccc(CN4CCCC4)cc3C)c2)n1`, the cytotoxicity at 10 µM is 51.4%. On to `Cc1cnc(C)c(Oc2ccc(CN3CCCC3)cc2Cl)n1`, for which the cytotoxicity at 10 µM was -1.37%. Then `Cc1ccccc1OC1CN(Cc2c(C)nc3ccccn23)C1`, with 43.3%; and `CN(Cc1cccc(-n2cccn2)c1)c1cc(N2CCCC2)nc(N)n1`, with 51.6%; and `O=S1(=O)CCC(CNc2cc(-c3ccccc3)nc3ccnn23)C1` (stereo not given), with 61.2%. Then `Cc1[nH]c2ccc(Cl)cc2c1CCNc1ncnc2c1CCNC2`, with 22.4%. Then `COc1cc(Oc2ccc(C(F)(F)F)cn2)ccc1CN1CCCC1`, with 51.5%; and `OCC1(Cc2ccc(Cl)cc2)CCN(Cc2cccnc2)CC1`, with -45.6%.

`Cc1ccccc1N1CCN(c2nc(N(C)C)nc3c2CCNC3)CC1`: the cytotoxicity at 10 µM was 8.97%.

With `NCC1CCN(C2CCN(c3ccc(-c4ccco4)cc3)CC2)C1` (stereo not given), the cytotoxicity at 10 µM was determined as 93.9%. Then `CCCc1cncnc1N1CCC(NCc2cc3ccccc3[nH]2)CC1`, with 15.8%. To `Cc1c(-c2cnn(C)c2)nc(N)c(C#N)c1-c1ccc(CO)o1` belongs -117%; to `COc1ccccc1C1CCN(c2ccc3cc[nH]c3n2)CC1`, -6.78%; to `CC(C)(C)c1cn(CC2CCCN(c3cnc4ccccc4n3)C2)nn1` (stereo not given), 42.9%. To `FC(F)(F)c1nc(NC2CCCCC2)c2ccccc2n1` belongs 29.7%; to `Cc1ccccc1-n1cc(-c2ccnc(NC(CO)C(C)C)n2)cn1` (stereo not given), 7.12%; to `Nc1nc2c(c(NC3CCCC3)n1)CCN(C(=O)C1CCOC1)CC2` (stereo not given), -129%. In the case of `COCc1noc(-c2ccc(N3CCCCC3CO)nc2)n1` (stereo not given), the cytotoxicity at 10 µM was -2.38%.

For `FC(F)(F)c1nc(NC2CCCC2)c2ccccc2n1`, the cytotoxicity at 10 µM is 15.8%. With `CC(=O)c1ccc(N2CCC(CO)(CCOc3ccccc3)CC2)nc1`, the cytotoxicity at 10 µM came out at 28.1%. For the molecule `Cc1ccccc1-c1noc(CN2CCC(N3CCNC3=O)CC2)n1`, the cytotoxicity at 10 µM was found to be 11.6%. With `O=C1NCCN1C1CCN(Cc2nc(-c3ccccc3)no2)CC1`, the cytotoxicity at 10 µM stood at 30.3%.

`Cc1cnn(C2CN(Cc3nc(-c4ccccc4C)no3)C2)c1`: the cytotoxicity at 10 µM is -10.6%. To `O=C(c1cc(Cl)c[nH]1)N1CCCC(c2cc(C(F)(F)F)[nH]n2)C1` (stereo not given) belongs 18%; to `COc1cc(C(=O)Nc2nc(C)no2)cc(OC)c1Br`, -8.78%; to `CCc1cccc(N2CCC(NC(=O)c3ccco3)CC2)c1`, -4.38%.

`Cc1nc(C)n(CC2CN(Cc3nc4ccccc4s3)CCO2)n1` (stereo not given): the cytotoxicity at 10 µM amounted to 44.4%. Then `Cc1nc(C)n(CC2CCCN(c3ncnc4ccccc34)C2)n1` (stereo not given), with 17.4%.

Regarding `COc1c(CNCc2ccc(C(=O)N(C)C(C)C)cc2)c(C)nn1C`, the cytotoxicity at 10 µM is 33.2%. For the molecule `COc1c(C)cnc(CN2CCC(N(C)C(C)C(N)=O)CC2)c1C` (stereo not given), the cytotoxicity at 10 µM is -3.38%.

Consider `Cc1cccc(NC2CCN(C(=O)Nc3cc(F)cc(F)c3)CC2)n1`, for which the cytotoxicity at 10 µM was -0.961%. To `Cc1nnc(N2CC[C@H]3C[C@H](C(=O)N(C)C)O[C@@H]3C2)s1` belongs -80.9%; to `Cc1nnc(N2CC[C@@H](OCC3CC3)[C@@H](Cc3ccccc3)C2)s1`, 14.4%; to `O=C(NC1CC1)[C@@H]1CCO[C@@H]2CCN(CC3CCC3)C[C@@H]21`, -101%.

As to `O=C(NCc1cc(=O)n2c(n1)CN(CC1CC1)CCC2)c1ccsc1`, the cytotoxicity at 10 µM was -103%. Then `Fc1ccc(CN2CCO[C@H]3[C@H](OCc4ccncc4)CC[C@@H]32)cc1`, with -26.7%; and `COc1ccc2c(c1)C1(CCNCC1)CC2NC1CC1` (stereo not given), with -117%; and `O=C(Cc1ccncc1)N1CCC2(CC1)CC(c1ccccc1)CO2` (stereo not given), with -86.1%. Then `c1cnc(N2CCC3(CC2)CC(NCC2CC2)c2ccccc23)nc1` (stereo not given), with 22.4%.

(Values after ChEMBL document CHEMBL4513216, “Probing the Open Global Health Chemical Diversity Library for Multistage-Active Starting Points for Next-Generation Antimalarials” (ACS Infect Dis, 2020).)
